Experimental data from ChEMBL document CHEMBL1156846, “Remote functionalization of SCH 39166: discovery of potent and selective benzazepine dopamine D1 receptor antagonists” (Bioorg Med Chem Lett, 2010).

Tests used:
D(1A) dopamine receptor = D(1A) dopamine receptor (Homo sapiens, UniProt P21728); assay: Displacement of [3H]SCh23390 from dopamine D1 receptor expressed in mouse LTK cells by scintillation counting; format: cell-based
D(1B) dopamine receptor = D(1B) dopamine receptor (Homo sapiens, UniProt P21918); assay: Displacement of radioligand from dopamine D5 receptor expressed in mouse LTK cells by scintillation counting; format: cell-based
D(1B) dopamine receptor, sequence (P21918 whole entry): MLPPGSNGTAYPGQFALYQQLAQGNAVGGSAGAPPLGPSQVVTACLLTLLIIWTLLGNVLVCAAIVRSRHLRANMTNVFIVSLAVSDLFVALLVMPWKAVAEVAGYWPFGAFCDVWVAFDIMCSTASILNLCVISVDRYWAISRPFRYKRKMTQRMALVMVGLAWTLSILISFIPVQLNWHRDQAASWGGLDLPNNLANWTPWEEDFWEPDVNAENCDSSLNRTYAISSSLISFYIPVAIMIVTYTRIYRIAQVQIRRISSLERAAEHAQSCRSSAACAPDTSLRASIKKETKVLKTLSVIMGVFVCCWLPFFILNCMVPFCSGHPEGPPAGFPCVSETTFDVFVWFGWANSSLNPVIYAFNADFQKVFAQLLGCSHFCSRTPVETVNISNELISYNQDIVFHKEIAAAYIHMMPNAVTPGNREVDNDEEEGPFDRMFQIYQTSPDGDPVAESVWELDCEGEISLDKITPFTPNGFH
Outline: (§1)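 Ki came from equilibrium radioligand binding. Bound and free radioligand were separated by rapid filtration, and bound counts were measured by liquid scintillation. Standard error was 10%, and assay-to-assay variability was under twofold.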

D(2) dopamine receptor = D(2) dopamine receptor (Homo sapiens, UniProt P14416); assay: Displacement of [3H]methylspiperon from dopamine D2 receptor expressed in mouse LTK cells by scintillation counting; format: cell-based
D(2) dopamine receptor, sequence (P14416 whole entry): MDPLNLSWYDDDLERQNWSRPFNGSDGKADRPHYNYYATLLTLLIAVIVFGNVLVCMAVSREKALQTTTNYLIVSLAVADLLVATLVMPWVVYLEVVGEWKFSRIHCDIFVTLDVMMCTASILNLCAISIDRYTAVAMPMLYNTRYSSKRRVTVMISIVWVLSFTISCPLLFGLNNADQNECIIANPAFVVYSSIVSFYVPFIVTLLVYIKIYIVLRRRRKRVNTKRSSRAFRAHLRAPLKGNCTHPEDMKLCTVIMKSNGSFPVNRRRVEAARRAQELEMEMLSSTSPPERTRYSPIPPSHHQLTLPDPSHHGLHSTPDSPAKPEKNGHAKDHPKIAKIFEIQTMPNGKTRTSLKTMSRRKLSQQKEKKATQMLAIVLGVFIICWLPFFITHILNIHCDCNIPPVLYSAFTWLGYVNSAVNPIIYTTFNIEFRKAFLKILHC

D(4) dopamine receptor = target: T1, D(4) dopamine receptor (Homo sapiens, UniProt P21917); assay: Displacement of radioligand from dopamine D4 receptor expressed in mouse LTK cells by scintillation counting; format: cell-based; outline: as §1
T1 sequence (P21917 whole entry): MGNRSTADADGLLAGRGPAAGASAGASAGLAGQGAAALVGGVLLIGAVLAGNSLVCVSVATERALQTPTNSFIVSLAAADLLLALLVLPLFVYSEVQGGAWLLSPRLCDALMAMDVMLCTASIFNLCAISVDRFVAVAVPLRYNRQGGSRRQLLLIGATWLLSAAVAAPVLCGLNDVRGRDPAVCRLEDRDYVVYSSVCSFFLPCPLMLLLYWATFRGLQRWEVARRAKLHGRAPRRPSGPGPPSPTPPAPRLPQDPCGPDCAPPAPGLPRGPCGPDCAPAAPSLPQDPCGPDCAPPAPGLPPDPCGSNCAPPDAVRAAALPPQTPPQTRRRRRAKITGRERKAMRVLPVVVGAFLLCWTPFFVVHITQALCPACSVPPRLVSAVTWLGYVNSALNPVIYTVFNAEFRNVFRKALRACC

Rattus norvegicus = assay: AUC (0 to 6 hrs) in Sprague-Dawley rat at 10 mg/kg, po; format: ADME, organism-based, Plasma; set-up: time < 6 hr, dose 10 mg/kg, route oral; conditions: in vivo
Outline: (§2)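 Two male Sprague–Dawley rats received 10 mg/kg orally under a cassette-accelerated rapid rat protocol. Blood was sampled at several time points, and values came from pooled samples. […] Individual plasma levels were generally within ±25% of the average.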

[1] = Cmax in Sprague-Dawley rat at 10 mg/kg, po; format: ADME, organism-based; set-up: dose 10 mg/kg, route oral; conditions: in vivo; outline: as §2
[2] = Tmax in Sprague-Dawley rat at 10 mg/kg, po; format: ADME, organism-based; set-up: dose 10 mg/kg, route oral; conditions: in vivo; outline: as §2

D(1A) dopamine receptor, sequence (P21728 whole entry): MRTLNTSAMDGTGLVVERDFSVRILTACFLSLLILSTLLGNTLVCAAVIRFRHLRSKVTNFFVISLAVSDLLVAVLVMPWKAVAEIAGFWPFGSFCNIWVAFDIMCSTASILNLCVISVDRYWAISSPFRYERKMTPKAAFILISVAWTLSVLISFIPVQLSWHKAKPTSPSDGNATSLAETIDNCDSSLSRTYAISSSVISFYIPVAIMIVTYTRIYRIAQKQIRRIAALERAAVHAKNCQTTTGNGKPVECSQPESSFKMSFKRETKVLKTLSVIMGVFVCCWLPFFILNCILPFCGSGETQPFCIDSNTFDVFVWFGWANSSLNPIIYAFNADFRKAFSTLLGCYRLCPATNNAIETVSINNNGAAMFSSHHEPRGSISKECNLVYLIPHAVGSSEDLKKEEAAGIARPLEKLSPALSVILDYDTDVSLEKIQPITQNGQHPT

Compound	Ki (D(1A) dopamine receptor) [nM]	Ki (D(1B) dopamine receptor) [nM]	Ki (D(2) dopamine receptor) [nM]	Ki (D(4) dopamine receptor) [nM]	AUC (Rattus norvegicus) [µg·h/mL]	Cmax [1] [ng/mL]	Tmax [2] [h]
CN1CCc2cc(Cl)c(O)cc2[C@H]2c3cccc(Br)c3CC[C@@H]21	3	7.5	1690	10000	–	–	–
CN1CCc2cc(Cl)c(O)cc2[C@H]2c3cccc(-c4cccc(C#N)c4)c3CC[C@@H]21	0.6	3.4	584	10000	–	–	–
CN1CCc2cc(Cl)c(O)cc2[C@H]2c3cccc(/C=N/Oc4ccccc4)c3CC[C@@H]21	1	2.1	124	10000	–	–	–
CN1CCc2cc(Cl)c(O)cc2[C@H]2c3ccccc3CC[C@@H]21 [ECOPIPAM]	–	2	–	5520	156	–	–
CN1CCc2cc(Cl)c(O)cc2[C@H]2c3cccc(C#N)c3CC[C@@H]21	2.8	89	1330	10000	–	–	–
CN1CCc2cc(Cl)c(O)cc2[C@H]2c3cccc(O)c3CC[C@@H]21	–	1.4	440	3990	–	–	–
CN1CCc2cc(Cl)c(O)cc2[C@H]2c3cccc(CO)c3CC[C@@H]21	2	7.4	1650	6280	–	–	–
CCO/N=C/c1cccc2c1CC[C@H]1[C@H]2c2cc(O)c(Cl)cc2CCN1C	1.8	10	217	5890	–	–	–
CN1CCc2cc(Cl)c(O)cc2[C@H]2c3cccc(N4CCCC4=O)c3CC[C@@H]21	3.1	26.9	1370	10000	–	–	–
CN1CCc2cc(Cl)c(O)cc2[C@H]2c3cccc(-c4ccc5[nH]ccc5c4)c3CC[C@@H]21	0.6	–	51	–	–	–	–
CO/N=C/c1cccc2c1CC[C@H]1[C@H]2c2cc(O)c(Cl)cc2CCN1C	4.4	22	483	7510	–	–	–
CN1CCc2cc(Cl)c(O)cc2[C@H]2c3cccc(-c4cccc(OC(F)(F)F)c4)c3CC[C@H]21	2.3	–	1610	–	–	–	–
CN1CCc2cc(Cl)c(O)cc2[C@H]2c3cccc(-c4ccncc4)c3CC[C@@H]21	–	10.5	756	5060	75	43	0.5
CN1CCc2cc(Cl)c(O)cc2[C@H]2c3cccc(-c4cc(F)cc(F)c4)c3CC[C@@H]21	0.9	–	312	–	–	–	–
CN1CCc2cc(Cl)c(O)cc2[C@H]2c3cccc(/C=N/OCc4ccccc4)c3CC[C@@H]21	0.2	2.5	69	8340	–	–	–
COc1ccc(-c2cccc3c2CC[C@H]2[C@H]3c3cc(O)c(Cl)cc3CCN2C)cc1	0.7	6.2	550	10000	76	18	2
CN1CCc2cc(Cl)c(O)cc2[C@H]2c3cccc(/C=N/O)c3CC[C@@H]21	1.6	3.3	882	4370	–	–	–
CN1CCc2cc(Cl)c(O)cc2[C@H]2c3cccc(-c4ccc(CO)cc4)c3CC[C@@H]21	0.7	–	89	–	–	–	–
CN(C)c1ccc(-c2cccc3c2CC[C@H]2[C@H]3c3cc(O)c(Cl)cc3CCN2C)cc1	0.7	–	12	–	–	–	–
CN1CCc2cc(Cl)c(O)cc2[C@H]2c3cccc(-c4cccc([N+](=O)[O-])c4)c3CC[C@@H]21	0.6	4.7	618	10000	–	–	–
CN1CCc2cc(Cl)c(O)cc2[C@H]2c3cccc(C=O)c3CC[C@@H]21	2.6	3.3	1370	5970	–	–	–
CN1CCc2cc(Cl)c(O)cc2[C@H]2c3cccc(-c4cccc(F)c4)c3CC[C@@H]21	0.4	–	223	–	–	–	–
CN1CCc2cc(Cl)c(O)cc2[C@H]2c3cccc(C(=O)O)c3CC[C@@H]21	38	–	420	–	–	–	–
COC(=O)c1cccc2c1CC[C@H]1[C@H]2c2cc(O)c(Cl)cc2CCN1C	2.3	3.7	923	4830	–	–	–
CN1CCc2cc(Cl)c(O)cc2[C@H]2c3cccc(-c4cccs4)c3CC[C@@H]21	–	1.9	93	10000	353	90	2
CN1CCc2cc(Cl)c(O)cc2[C@H]2c3cccc(-c4ccccc4)c3CC[C@@H]21	–	–	79	–	–	–	–
